Measurements from article PMC12222516 (Scientific Reports, 2025).

Experiments:
MTT cytotoxicity assay = format: cell-based, human; conditions: human, normal human dermal fibroblast (HDF) cells
How it was run: (§1)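 Human dermal fibroblasts grown in DMEM with 10% FBS, penicillin 100 units/mL, streptomycin 100 µg/mL and amphotericin B 0.25 µg/mL. Seeded at 2 × 10³ cells/well and left to adhere overnight at 37 °C, 5% CO2. Exposed to varying doses for 24 h, with 0.5% DMSO as untreated control. MTT at 1 mg/mL for 4 h at 37 °C. Formazan dissolved in DMSO and read at 570 nm. Viability expressed as % of control.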

[1] = tested on: normal human dermal fibroblast (HDF) cells; assay: MTT cytotoxicity assay; format: cell-based; conditions: HDF cells, MTT
How it was run: as §1

[2] = biological target: α-glucosidase from Saccharomyces cerevisiae (Saccharomyces cerevisiae, UniProt P53341); assay: Enzyme kinetic study; format: biochemical
Sequence of α-glucosidase from Saccharomyces cerevisiae (P53341 whole entry): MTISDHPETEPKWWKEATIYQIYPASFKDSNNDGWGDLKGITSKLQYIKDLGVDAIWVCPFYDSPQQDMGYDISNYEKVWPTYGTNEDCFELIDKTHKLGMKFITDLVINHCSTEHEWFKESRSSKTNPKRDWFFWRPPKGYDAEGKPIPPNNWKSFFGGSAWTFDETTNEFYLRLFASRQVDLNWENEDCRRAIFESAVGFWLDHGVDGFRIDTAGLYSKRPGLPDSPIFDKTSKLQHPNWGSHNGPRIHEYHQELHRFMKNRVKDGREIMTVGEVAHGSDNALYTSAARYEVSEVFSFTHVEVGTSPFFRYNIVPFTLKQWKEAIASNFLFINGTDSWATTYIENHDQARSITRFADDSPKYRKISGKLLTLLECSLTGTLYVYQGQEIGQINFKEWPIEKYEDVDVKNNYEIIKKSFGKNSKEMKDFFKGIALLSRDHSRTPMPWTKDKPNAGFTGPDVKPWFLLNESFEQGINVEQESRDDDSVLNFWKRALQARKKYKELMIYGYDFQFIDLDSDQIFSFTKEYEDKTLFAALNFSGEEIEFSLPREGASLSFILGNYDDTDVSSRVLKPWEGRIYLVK
How it was run: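 Yeast (S. cerevisiae) α-glucosidase, EC 3.2.1.20, kept at 0.02 U/mL. Run with and without test compound at several concentrations, across a range of p-NPG substrate concentrations. Inhibition type assigned from the Lineweaver–Burk plot. Ki taken from a secondary plot of slope against inhibitor concentration.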

Row | Ki [2] | mode of inhibition ([2]; Lineweaver–Burk plots) | Structure (SMILES) | CC50 at 24 h (MTT cytotoxicity assay) | cytotoxic effect on normal cells at given IC50 value [1]
1 |  |  | C[C@H]1CN(C(=O)Nc2ccc(C(F)(F)F)cc2)CCN1c1ccnc(Nc2ccc(Cl)cc2)n1 [Compound 7c, (S)-4-(2-((4-chlorophenyl)amino)pyrimidin-4-yl)-3-methyl-N-(4-(trifluoromethyl)phenyl)piperazine-1-carboxamide] | 42.3 µM | 
2 |  |  | C[C@H]1CN(C(=O)Nc2ccc(C(F)(F)F)cc2)CCN1c1ccnc(Nc2ccc(Cl)c(OCc3ccccc3)c2)n1 [Compound 22c, (S)-4-(2-((3-(benzyloxy)-4-chlorophenyl)amino)pyrimidin-4-yl)-3-methyl-N-(4-(trifluoromethyl)phenyl)piperazine-1-carboxamide] | > 200 µM | 
3 |  |  | C[C@H]1CN(C(=O)Nc2ccc(C(F)(F)F)cc2)CCN1c1ccnc(Nc2cccc([N+](=O)[O-])c2)n1 [Compound 17c, (S)-3-methyl-4-(2-((3-nitrophenyl)amino)pyrimidin-4-yl)-N-(4-(trifluoromethyl)phenyl)piperazine-1-carboxamide] | 15.2 µM | 
4 | 0.74 µM | competitive inhibitor | C[C@H]1CN(C(=O)Nc2ccc(C(F)(F)F)cc2)CCN1c1ccnc(Nc2ccc(Cl)c(O)c2)n1 [Compound 21c, (S)-4-(2-((4-chloro-3-hydroxyphenyl)amino)pyrimidin-4-yl)-3-methyl-N-(4-(trifluoromethyl)phenyl)piperazine-1-carboxamide] | 23.1 µM | no cytotoxic effect
